Published values of several laboratories.
Each line is one published result; the experiments were not run side by side.
TMPRSS13: TMPRSS13 (Homo sapiens, UniProt Q9BYE2)
PNLIP: Pancreatic triacylglycerol lipase (PNLIP, Sus scrofa, UniProt P00591)
CHRM2: Muscarinic acetylcholine receptor M2 (CHRM2, Homo sapiens, UniProt P08172)

Compound | target | test | measurement | value
OB1OCc2cc(F)ccc21 | Carbapenem-hydrolyzing beta-lactamase KPC (KPC-2, Klebsiella pneumoniae, UniProt Q9F663) | enzyme activity, inhibitor | IC50 | 1100 nM
CS(=O)(=O)N[C@@H](CCC(N)=O)C(=O)N[C@@H](Cc1ccccc1)C(=O)N[C@@H](CCCNC(=N)N)C(=O)c1nccs1 | TMPRSS13 | cell-free assay | Ki | 355 nM
C=CCc1ccc(O)c(-c2cc(CC=C)ccc2O)c1 | PNLIP | enzyme activity, inhibitor, fluorescence | IC50 | 3240 nM
O=C1Nc2ccc3ncsc3c2/C1=C/c1cnc[nH]1 | Serine/threonine-protein kinase Nek7 (NEK7, Homo sapiens, UniProt Q8TDX7) | enzyme activity, inhibitor | IC50 | 11900 nM
COc1c2c(cc3c1-c1c(cc4c(c1OC)OCO4)C[C@H](C)[C@H](C)C3)OCO2 | PNLIP | enzyme activity, inhibitor, fluorescence | IC50 | 8650 nM
COc1cc2c(cc1OC)CN(CCc1ccc(NC(=O)c3cccc4c(=O)c5cccc(OC)c5[nH]c34)cc1)CC2 | CHRM2 | cell-free assay | Ki | 466 nM
[2H]c1c([2H])c([C@]2([2H])CCCN2C(=O)C(C)(C)Oc2ccc3cn[nH]c3c2)c([2H])c([2H])c1C([2H])([2H])[2H] | Receptor-interacting serine/threonine-protein kinase 1 (RIPK1, Homo sapiens, UniProt Q13546) | enzyme activity, inhibitor | IC50 | 1.8 nM
C[C@H](NC(=O)[C@H](CCC(N)=O)NC(=O)CCCCNC(=N)N)C(=O)N[C@@H](CCCNC(=N)N)C(=O)c1nc2ccccc2s1 | TMPRSS13 | cell-free assay | Ki | 33 nM
C[C@H](CCCOS(=O)(=O)O)[C@H]1CC[C@H]2[C@@H]3CC[C@H]4C[C@@H](O)CC[C@]4(C)[C@H]3CC[C@]12C | CHRM2 | cAMP, antagonist | IC50 | 9050 nM
